# pIC50: −log10 of the molar value. Activity calls are given as the source filed them. No cut-off for these calls is given here.
# How the values were obtained:
# [1] = test system: HeLa; assay: Antiproliferative activity against human HeLa cells after 24 hrs by cell titer 96 aqueous non-radioactive cell proliferation assay; assay type: functional, cell-based
# Method in brief: (§1)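 Cells kept in high-glucose DMEM with 10% FBS and 1% penicillin/streptomycin at 37°C, 5% CO2. They were exposed for 24 h to compound in serum-free DMEM, with final EtOH ≤0.1% (ethanol stocks made fresh). Viability was read by MTS absorbance against vehicle-treated controls; n=4 per group.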
# [2] = Toxicity in athymic nude mouse xenografted with human HeLa cells assessed as effect on adjacent non-malignant tissues at 40 ug, administered intra-tumorally every day for 14 days; details: in vivo, other, 336 h
# [3] = test system: NCI-H460; assay: Antiproliferative activity against human NCI-H460 cells after 24 hrs by cell titer 96 aqueous non-radioactive cell proliferation assay; assay type: functional, cell-based; details: NCI-H460, 24 h; method in brief: as §1
# [4] = biological target: Transient receptor potential cation channel subfamily V member 1 (Homo sapiens) (UniProt Q8NER1); assay: Antagonist activity at TRPV1 (unknown origin) expressed in CHO cells assessed as inhibition of capsaicin-induced increase in calcium influx at 1 uM pretreated before 100 nM capsaicin addition by Calcium 6 dye-based FLIPR assay; assay type: cell-based
# Method in brief: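 CHO-TRPV1 cells, 9x10³ per well, loaded with Calcium 6 dye for 2 h. Cells were pretreated with 1 μM compound, then challenged with 100 nM capsaicin. TRPV1 inhibition was judged from the change in fluorescence at 535 nm.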
# [5] = test system: HSC-3; assay: Antiproliferative activity against human HSC3 cells after 24 hrs by cell titer 96 aqueous non-radioactive cell proliferation assay; assay type: functional, cell-based; details: HSC-3, 24 h; method in brief: as §1
# [6] = Toxicity in athymic nude mouse xenografted with human HeLa cells assessed as effect on motor functions at 40 ug, administered intra-tumorally every day for 14 days; details: in vivo, other, 336 h
# [7] = Toxicity in athymic nude mouse xenografted with human HeLa cells assessed as effect on mobility at 40 ug, administered intra-tumorally every day for 14 days; details: in vivo, other, 336 h
# [8] = Toxicity in athymic nude mouse xenografted with human HeLa cells assessed as effect on respiration at 40 ug, administered intra-tumorally every day for 14 days; details: in vivo, other, 336 h
# [9] = test system: HeLa; assay: Antitumor activity against human HeLa cells xenografted in athymic nude mouse assessed as tumor volume at 40 ug, administered intra-tumorally every day for 14 days (reference value: 562 mm3); assay type: functional
# [10] = Toxicity in athymic nude mouse xenografted with human HeLa cells assessed as effect on neurological function at 40 ug, administered intra-tumorally every day for 14 days; details: in vivo, other, 336 h
# [11] = test system: HeLa; assay: Potency index, ratio of capsazepine IC50 to compound IC50 for antiproliferative activity against human HeLa cells; assay type: functional
# [12] = Toxicity in athymic nude mouse xenografted with human HeLa cells assessed as decrease in body weight at 40 ug, administered intra-tumorally every day for 14 days; details: in vivo, other, 336 h
# [13] = biological target: Transient receptor potential cation channel subfamily V member 1 (Homo sapiens) (UniProt Q8NER1); assay: Agonist activity at TRPV1 (unknown origin) expressed in CHO cells assessed as increase in calcium influx at 1 uM by Calcium 6 dye-based FLIPR assay; assay type: cell-based
# Method in brief: (§2)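 CHO cells stably overexpressing TRPV1, grown at 37°C in 5% CO2. 9x10³ cells per well, loaded with Calcium 6 dye for 2 h. Dose-response curves were run, then compounds at 1 μM were compared with 100 nM capsaicin as the positive control and 1 μM CPZ as the negative control. Calcium influx was read as the change in fluorescence at 535 nm; n=3 per group.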
# [14] = test system: PC-3; assay: Antiproliferative activity against human PC3 cells after 24 hrs by cell titer 96 aqueous non-radioactive cell proliferation assay; assay type: functional, cell-based; details: PC-3, 24 h; method in brief: as §1
# [15] = test system: MDA-MB-231; assay: Antiproliferative activity against human MDA231 cells after 24 hrs by cell titer 96 aqueous non-radioactive cell proliferation assay; assay type: functional, cell-based; details: MDA-MB-231, 24 h; method in brief: as §1
# [16] = biological target: Transient receptor potential cation channel subfamily V member 1 (Homo sapiens) (UniProt Q8NER1); assay: Agonist activity at TRPV1 (unknown origin) expressed in CHO cells assessed as increase in calcium influx by Calcium 6 dye-based FLIPR assay; assay type: cell-based; method in brief: as §2
# Transient receptor potential cation channel subfamily V member 1 (Homo sapiens), sequence (Q8NER1 whole entry): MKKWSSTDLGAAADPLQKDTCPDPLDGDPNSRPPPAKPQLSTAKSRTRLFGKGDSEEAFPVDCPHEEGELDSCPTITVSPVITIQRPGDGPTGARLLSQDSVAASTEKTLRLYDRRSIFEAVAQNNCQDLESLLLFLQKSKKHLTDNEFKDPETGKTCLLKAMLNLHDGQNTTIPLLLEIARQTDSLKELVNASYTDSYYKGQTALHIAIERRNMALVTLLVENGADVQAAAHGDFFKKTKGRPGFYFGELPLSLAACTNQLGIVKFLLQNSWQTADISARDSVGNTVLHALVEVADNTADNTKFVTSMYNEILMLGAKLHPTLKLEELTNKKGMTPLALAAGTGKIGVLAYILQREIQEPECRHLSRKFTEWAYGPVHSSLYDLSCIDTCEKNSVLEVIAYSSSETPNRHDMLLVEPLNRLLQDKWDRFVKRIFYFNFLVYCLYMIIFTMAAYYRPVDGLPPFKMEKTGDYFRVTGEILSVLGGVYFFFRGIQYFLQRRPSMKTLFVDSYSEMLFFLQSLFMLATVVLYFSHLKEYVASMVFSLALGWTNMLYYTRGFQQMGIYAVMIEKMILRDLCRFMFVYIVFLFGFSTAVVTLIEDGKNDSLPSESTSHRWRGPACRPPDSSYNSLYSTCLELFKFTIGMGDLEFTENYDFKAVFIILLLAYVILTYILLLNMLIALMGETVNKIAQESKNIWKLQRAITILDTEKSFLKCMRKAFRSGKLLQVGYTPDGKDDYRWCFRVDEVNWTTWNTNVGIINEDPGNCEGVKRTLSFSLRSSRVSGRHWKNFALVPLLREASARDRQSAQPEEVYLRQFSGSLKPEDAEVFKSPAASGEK
SMILES,pIC50 [1],further results
Oc1ccc2c(c1)CCCN(C(=S)NCCc1ccc(Cl)cc1)C2,4.19,–
Oc1ccc2c(c1)CN(C(=S)NCCc1ccc(Cl)cc1)CCC2,4.30,–
COc1cc2c(cc1OC)CN(C(=S)NCCc1ccc(Cl)cc1)CC2,< 4.00,–
CC(C)C1c2cc(O)c(O)cc2CCN1C(=S)NCCc1ccc(Cl)cc1 (configuration not stated),4.26,–
Oc1cc2c(cc1O)CN(C(=S)NCc1ccccc1)CC2,< 4.00,–
CN(CCc1ccc(O)c(O)c1)C(=O)NCCc1ccc(Cl)cc1,< 4.52,–
COc1ccc(CN(C)C(=O)NCCc2ccc(Cl)cc2)cc1OC,< 4.52,–
COc1ccc(CCNC(=S)N2CCc3cc(O)c(O)cc3C2)cc1,< 4.00,–
COc1ccc2c(c1)CN(C(=S)NCCc1ccc(Cl)cc1)CCC2,< 4.00,–
Oc1cc2c(cc1O)CN(C(=S)NCCc1ccc(Cl)cc1)CCC2 [CAPSAZEPINE],4.52,–
COc1cc2c(cc1OC)CN(C(=O)NCCc1ccc(Cl)cc1)CC2,< 4.00,–
CC(C)C1c2cc(O)c(O)cc2CCN1C(=S)NCc1ccccc1 (configuration not stated),4.46,–
CC(C)C1c2cc(O)c(O)cc2CCN1C(=S)NCCc1ccccc1 (configuration not stated),4.17,–
COc1ccc2c(c1)CCCN(C(=S)NCCc1ccc(Cl)cc1)C2,< 4.00,–
CC(C)C1c2cc(O)c(O)cc2CCN1C(=S)NCCc1ccc(Cl)cc1Cl (configuration not stated),4.34,–
Oc1cc2c(cc1O)CN(C(=S)NCCc1ccc(Cl)cc1Cl)CC2,4.52,–
Oc1cc2c(cc1O)CN(C(=S)NCCc1ccc(Cl)cc1)C2,4.07,–
CN(Cc1ccc(O)c(O)c1)C(=S)NCCc1ccc(Cl)cc1,< 4.00,–

# The next lines start with results.
pIC50 [1],SMILES,further results
> 5.30,Oc1cc2c(cc1O)C(c1ccccc1)N(C(=S)NCCc1ccc(Cl)cc1)CC2 (configuration not stated),–
4.52,CN(Cc1ccc(O)c(O)c1)C(=O)NCCc1ccc(Cl)cc1,–
4.52,CN(CCc1ccc(O)c(O)c1)C(=S)NCCc1ccc(Cl)cc1,–
4.60,Oc1cc2c(cc1O)C(c1ccccc1)N(C(=S)NCCc1ccccc1)CC2 (configuration not stated),–
4.70,Oc1cc2c(cc1O)C(c1ccccc1)N(C(=S)NCCc1ccc(Cl)cc1Cl)CC2 (configuration not stated),–
4.62,COc1ccc(CCNC(=S)N2CCc3cc(O)c(O)cc3C2c2ccccc2)cc1 (configuration not stated),–
4.60,Oc1cc2c(cc1O)CN(C(=S)NCCc1ccc(F)cc1)CC2,–
> 5.30,Oc1cc2c(cc1O)C(c1ccccc1)N(C(=S)NCc1ccccc1)CC2 (configuration not stated),Activity [2]: Non-Toxic; pIC50 [3]: 4.38; inhibition [4]: inactive; pIC50 [5]: 5.70; Activity [6]: Non-Toxic; Activity [7]: Non-Toxic; Activity [8]: Non-Toxic; Activity [9]: 283 mm3; Activity [10]: Non-Toxic; Ratio IC50 [11]: 6; Activity [12]: Non-Toxic; Activity [13]: inactive; pIC50 [14]: 5.60; pIC50 [15]: 4.49
> 5.00,Oc1cc2c(cc1O)CN(C(=S)NCCc1ccc(Cl)cc1)CC2,Activity [2]: Non-Toxic; pIC50 [3]: 4.64; pIC50 [5]: 4.70; Activity [6]: Non-Toxic; Activity [7]: Non-Toxic; Activity [8]: Non-Toxic; Activity [9]: 351 mm3; Activity [10]: Non-Toxic; Activity [12]: Non-Toxic; pIC50 [14]: 4.89; pIC50 [15]: 5.30; Activity [16]: Dose-dependent effect
4.77,Oc1cc2c(cc1O)C(c1ccccc1)N(C(=S)NCCc1ccc(F)cc1)CC2 (configuration not stated),–
4.60,Oc1cc2c(cc1O)CN(C(=S)NCCc1ccccc1)CC2,–
4.82,O=C(NCCc1ccc(Cl)cc1)N1CCc2cc(O)c(O)cc2C1,–
4.55,CC(C)C1c2cc(O)c(O)cc2CCN1C(=S)NCCc1ccc(F)cc1 (configuration not stated),–
